SMILES strings stand for the structures. Activity calls are given as the source filed them. The rule behind the calls is not given here.

Data set [1] is described as follows: Toxicity in human PC-3 cells xenografted CD1 nude mouse assessed as body weight loss at 120 mg/kg, po administered 3 times per week for 2 weeks measured during compound dosing relative to control. In kind it is organism-based. To be noted: in vivo, 336 h. The procedure, abridged: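 Male CD1-nude mice with s.c. PC-3 tumours (50% Matrigel/50% PBS, left flank), randomized at mean 0.2 cm³, n=5/group, treated from 25 d post-implant. Body weight monitored versus vehicle-only controls.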
(Xenograft models place foreign cells or tissue in a host animal.)

The test system of data set [2] is MDA-MB-468. Put plainly: Synergistic antiproliferative activity against human MDA-MB-468 cells assessed as combination index at ED90 measured after 72 hrs in presence of docetaxel by celltiter-glo assay. It counts as functional.
In data set [3] the test system is NCI-H358. Put plainly: Antiproliferative activity against human NCI-H358 cells assessed as reduction in cell proliferation measured after 72 hrs by celltiter-glo assay. It counts as functional, cell-based. To be noted: NCI-H358, 72 h. The essentials: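 Cells in RPMI 1640 with 10% heat-inactivated FBS at 37°C and 5% CO₂ were seeded at 2 to 3 × 10³ per well. […] Growth was read as cellular ATP by CellTiter-Glo.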
For orientation: Cellular ATP, detected with luciferase, serves as a proxy for viable cell number.

A short description of data set [4]: In vivo inhibition of AKT phosphorylation at S473 residue in human NCI-H292 cells xenografted mouse at 120 mg/kg, po administered as single dose measured after 12 hrs by Western blot analysis relative to control. In kind it is functional.
Data set [5] concerns A2780. The data set can be described thus: Synergistic antiproliferative activity against human A2780 cells assessed as combination index at ED75 measured after 72 hrs in presence of carboplatin by celltiter-glo assay. In kind it is functional. The procedure, abridged:
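Cells were seeded at 2–3 × 10³ per well in RPMI 1640 with 10% FBS. At 24 h, MK-2206 and the partner drug were added simultaneously at constant concentration ratios spanning each agent's IC₅₀, for 72 h. Growth was read as cellular ATP by CellTiter-Glo. CI was taken from median-effect plots of each agent alone and in combination (Chou–Talalay), at ED₅₀, ED₇₅ and ED₉₀.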

For data set [6], the system named is NCI-H460. The data set can be described thus: Synergistic antiproliferative activity against human NCI-H460 cells assessed as combination index at ED90 measured after 72 hrs in presence of doxorubicin by celltiter-glo assay. It counts as functional.
The subject of data set [7] is MDA-MB-453. The data set can be described thus: Synergistic antiproliferative activity against human MDA-MB-453 cells assessed as combination index at ED90 measured after 72 hrs in presence of docetaxel by celltiter-glo assay. It counts as functional. The essentials:
(§1)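 Cells grown in RPMI 1640 with 10% heat-inactivated FBS at 37°C, 5% CO₂. Seeded at 2 to 3 × 10³ per well; drugs added 24 h later. […] Viability read as cellular ATP by CellTiter-Glo. CI calculated by Chou–Talalay from median-effect plots at ED50, ED75 and ED90.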

Data set [8] has as its system SK-OV-3. Put plainly: Antitumor activity against human SK-OV-3 cells xenografted in po dosed CB17/icr SCID mouse assessed as tumor growth inhibition administered 3 times per week for 2 weeks starting 2 hrs post lapatinib treatment and measured twice a week during compound dosing by caliper method. In kind it is functional, organism-based. The settings on record: dose 60-120 mg/kg. The essentials: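 SK-OV-3 cells were implanted s.c. into female C.B-17/ICR-scid mice, which were randomized at 0.13 cm³, n = 5. Lapatinib (water) was given at 100 mg/kg po on days 0–4 and 7–11. MK-2206 (30% Captisol) was given at 60 or 120 mg/kg po on days 0, 2, 4, 7, 9, 11. Tumor volume by calipers twice weekly.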

Data set [9] relates to NCI-H1703. Put plainly: Induction of apoptosis in human NCI-H1703 cells assessed as fold induction of capsase-3/7 activity measured after 24 to 48 hrs in presence of gemcitabine by caspase-glo 3/7 assay. It counts as functional. The settings on record: time 24-48 hrs.
Data set [10] deals with HCC70. The data set can be described thus: Antitumor activity against human HCC70 cells xenografted in CB17/icr SCID mouse assessed as reduction in tumor volume at 120 mg/kg, po administered 3 times per week for 3 weeks and measured twice a week during compound dosing by caliper method. It counts as functional, organism-based. The essentials:
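Female C.B-17/ICR-scid mice were given s.c. HCC70 cells in 50% Matrigel/50% PBS in the left flank. They were randomized at a mean tumor size of 0.2 cm³, n = 5 per group. Lapatinib (distilled water) was given at 100 mg/kg po, 5 d/wk for 3 wk. MK-2206 (30% Captisol) was given at 120 mg/kg po, 3×/wk, 2 h after lapatinib. Calipers twice weekly; volume = […] × 0.5.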

In data set [11] the test system is NCI-H460. The data set can be described thus: Synergistic antiproliferative activity against human NCI-H460 cells assessed as combination index at ED75 measured after 72 hrs in presence of gemcitabine by celltiter-glo assay. It counts as functional.
For data set [12], the system named is HCC70. Put plainly: Synergistic antiproliferative activity against lapatinib pretreated human HCC70 cells assessed as combination index at ED75 measured after 72 hrs by celltiter-glo assay. It counts as functional.
For data set [13], the system named is NCI-H460. Put plainly: Synergistic antiproliferative activity against human NCI-H460 cells assessed as combination index at ED50 measured after 72 hrs in presence of camptothecin by celltiter-glo assay. It counts as functional.
Data set [14] deals with HCC70. Put plainly: Synergistic antiproliferative activity against human HCC70 cells assessed as combination index at ED50 measured after 96 hrs in presence of lapatinib by celltiter-glo assay. In kind it is functional.
In data set [15] the target is RAC-alpha serine/threonine-protein kinase (Homo sapiens) (UniProt P31749). The data set can be described thus: Inhibition of AKT in human HCC827 cells assessed as reduction in PRAS40 phosphorylation at T246 residue at 5 umol/L measured after 5 hrs by Western blot analysis. It counts as cell-based. The settings on record: dose 5.0 µmol/L.
Sequence of RAC-alpha serine/threonine-protein kinase (Homo sapiens) (P31749 whole entry): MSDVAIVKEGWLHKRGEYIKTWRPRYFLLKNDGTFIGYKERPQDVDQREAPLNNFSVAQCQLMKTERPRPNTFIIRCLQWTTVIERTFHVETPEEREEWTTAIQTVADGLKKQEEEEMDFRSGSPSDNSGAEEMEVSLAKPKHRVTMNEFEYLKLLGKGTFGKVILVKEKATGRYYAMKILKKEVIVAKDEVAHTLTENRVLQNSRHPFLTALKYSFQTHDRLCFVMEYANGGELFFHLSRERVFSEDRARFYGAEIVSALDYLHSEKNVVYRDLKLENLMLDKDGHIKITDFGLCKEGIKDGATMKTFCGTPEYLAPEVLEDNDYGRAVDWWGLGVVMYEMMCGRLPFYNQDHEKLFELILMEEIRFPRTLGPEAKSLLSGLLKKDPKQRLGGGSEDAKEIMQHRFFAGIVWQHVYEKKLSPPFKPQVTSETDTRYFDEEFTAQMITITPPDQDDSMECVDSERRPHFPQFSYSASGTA
Data set [16] has as its system UMC-11. Put plainly: Synergistic antiproliferative activity against human UMC-11 cells assessed as combination index at ED25 to ED90 measured after 72 hrs in presence of carboplatin by celltiter-glo assay. In kind it is functional.
Data set [17] addresses RAC-alpha serine/threonine-protein kinase (Homo sapiens) (UniProt P31749). Put plainly: Inhibition of AKT phosphorylation at S473 residue in human HCC70 cells at 1 umol/L measured after 3 to 24 hrs by Western blot analysis. To be noted: dose 1.0 µmol/L, time 3-24 hrs. In kind it is cell-based. The procedure, abridged:
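HCC70 cells at ~70% confluence were exposed to 10 µmol/L lapatinib, 1 µmol/L MK-2206, or both, for 0, 3, 6, 12 or 24 h. Lysates were prepared in Triton X-100/Tris buffer (pH 7.5) with protease and phosphatase inhibitors. Immunoblots after SDS-PAGE and nitrocellulose transfer were probed for pAkt and pS6.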

Data set [18] relates to MDA-MB-468. The data set can be described thus: Synergistic antiproliferative activity against human MDA-MB-468 cells assessed as combination index at ED75 measured after 72 hrs in presence of docetaxel by celltiter-glo assay. It counts as functional. The essentials: as §1
The subject of data set [19] is NCI-H460. The data set can be described thus: Synergistic antiproliferative activity against human NCI-H460 cells assessed as combination index at ED90 measured after 72 hrs in presence of carboplatin by celltiter-glo assay. It counts as functional.
Data set [20] can be described thus: Toxicity in human HCC70 cells xenografted CB17/icr SCID mouse assessed as body weight loss at 120 mg/kg, po administered 3 times per week for 3 weeks starting 2 hrs post-lapatinib treatment and measured during compound dosing. It counts as organism-based. To be noted: in vivo, 504 h. The essentials: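 HCC70 cells in 50% Matrigel/PBS injected s.c. into flank of female C.B-17/ICR-scid mice; dosing began after 3 wk, groups randomized at mean tumour 0.2 cm³ (n = 5). Lapatinib 100 mg/kg p.o. in distilled water, 5 d/wk for 3 wk; MK-2206 in 30% Captisol p.o. 3×/wk for 3 wk, given 2 h after lapatinib. Body weight and physical signs monitored throughout.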

For data set [21], the system named is HCC70. Put plainly: Synergistic antiproliferative activity against human HCC70 cells assessed as combination index at ED90 treated 24 hrs prior to lapatinib and measured after 72 hrs by celltiter-glo assay. In kind it is functional. The settings on record: time 96 hrs.

On to `Cl.NC1(c2ccc(-c3nc4ccn5c(=O)[nH]nc5c4cc3-c3ccccc3)cc2)CCC1`, for which the values for the Activity in data set [1] and in data set [20] were 8% and “Non-Toxic”, respectively. In addition, the CI90 worked out at 0.9 in data set [2]; 0.17 in [6]; 0.3 in data set [7]; 0.37 in data set [19]; 0.18 in data set [21]. Besides, the IC50 (usually the concentration needed to halve the response being measured) in data set [3] was 13.5 µM. In data set [4], the inhibition in vivo (usually the share of the control response that was lost under treatment) at 120 mg/kg amounted to 53.1%. The CI75 worked out at 0.43 in data set [5], 0.39 in data set [11], 0.18 in data set [12] and 0.8 in data set [18]. Further, the TGI result in [8] was “Dose-Dependent Effect”. Further, the “fold change (FC)” value in data set [9] is on record as 1.5. Besides, the outcome in data set [10] was Active. Also, the CI50 in data set [13] is listed as 0.39; in [14], 0.18. In addition, the inhibition entry in [15] and in [17] was “Active” each time. Besides, in data set [16], the CI was found to be 1.36.
